Assay outcomes deposited in PubChem BioAssay by Sanford-Burnham Center for Chemical Genomics.
SENP7 inh: inhibitors of human SENP7 protease. Q9BQF6. recombinant SENP7, Z-RLRGG-aminoluciferin luminescence, 40 min. inhibition, % at 5 µM. 1.5% of 330,000 active. AID 434973;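 active means inhibition above about 50% at the single test dose, limit read from the data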;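 further: plate controls were DMSO with enzyme for no effect and no enzyme buffer wells for full effect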
Target sequence (Q9BQF6 706-1050 limits assumed): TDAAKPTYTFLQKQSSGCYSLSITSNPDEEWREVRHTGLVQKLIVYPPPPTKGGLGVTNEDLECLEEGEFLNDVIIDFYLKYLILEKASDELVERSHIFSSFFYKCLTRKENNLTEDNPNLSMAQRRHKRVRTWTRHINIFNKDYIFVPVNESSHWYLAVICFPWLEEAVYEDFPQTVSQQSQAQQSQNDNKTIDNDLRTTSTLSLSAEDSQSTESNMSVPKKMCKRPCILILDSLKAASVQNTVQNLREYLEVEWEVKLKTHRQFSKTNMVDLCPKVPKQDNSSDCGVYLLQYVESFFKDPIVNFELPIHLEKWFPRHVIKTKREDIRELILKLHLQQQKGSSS
UBC13 polyUb: inhibitors of human UBC13 polyubiquitin chain formation | TR-FRET | inhibition, % at 20 µM | 0.47% of 330,000 active | AID 485273; in the data active means inhibition above about 45%, passing the limit was not always enough
SENP8 block-1: inhibitors of human SENP8 protease; Q96LD8; recombinant SENP8, Nedd8 substrate fluorescence; inhibition, % at 20 µM; 0.64% of 360,000 active; AID 602440; in the data active means inhibition mostly above about 40%, no sharp cut-off; inactive means mostly below about 27%
Target sequence (Q96LD8 whole entry, looked up): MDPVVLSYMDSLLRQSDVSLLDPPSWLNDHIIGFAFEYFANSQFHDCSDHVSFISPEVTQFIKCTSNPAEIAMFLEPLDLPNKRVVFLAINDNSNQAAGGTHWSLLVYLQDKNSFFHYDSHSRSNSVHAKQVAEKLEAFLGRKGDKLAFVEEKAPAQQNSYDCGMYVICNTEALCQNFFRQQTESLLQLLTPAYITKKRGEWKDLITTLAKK
SENP8 block-2: SENP8 protease inhibition | purified SENP8, Z-RLRGG-aminoluciferin cleavage, luminescence | inhibition, % at 10 µM | 1.2% of 330,000 active; in the data active means inhibition above about 50%
Apaf1 inhib: inhibitors of human Apaf-1 apoptosome; O14727; reconstituted apoptosome caspase-3 activity, DEVD-Rh110 fluorescence; inhibition, % at 20 µM; 0.71% of 330,000 active; AID 489030; active means inhibition of at least 40% at 20 µM;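 further: plate controls were DMSO wells for no effect and DEVD-CHO caspase inhibitor wells for full effect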
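System: reconstituted apoptosome with Apaf-1, cytochrome c, caspase-9, procaspase-3, dATP; Signal: Rh110 fluorescence intensity; Schedule: 30 min compound preincubation, 50 min activation, room temperature; Reagent: cytochrome c trigger plus (Z-DEVD)2-Rh110 caspase-3 substrate.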
SENP6 inh: inhibitors of human SENP6 protease. Recombinant SENP6 catalytic domain, aminoluciferin luminescence. inhibition, % at 10 µM. 1.8% of 330,000 active;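 active means inhibition above about 50% at the single tested dose, limit read from the data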;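 further: plate controls were DMSO wells with enzyme for no effect and DMSO wells lacking enzyme for full effect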
Apaf-1 inh conf: confirmation of Apaf-1 inhibitors; shares compounds with Apaf1 inhib; reconstituted apoptosome, caspase-3 DEVD-Rh110 fluorescence; 25% of 1,800 active; inhibition, % at 20 µM;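 active means mean inhibition of at least 40% at 20 µM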;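 further: plate controls were DMSO wells for no effect and DEVD-CHO caspase inhibitor control wells for full effect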
Rh110 interf inh: Rh110 signal interference in Apaf-1 inhibitor counter-screen. Rh110 fluorescence interference, quenched caspase reaction. 1,800 tested, under 10 active. activation (fluorescence interference), % at 20 µM. shares compounds with Apaf1 inhib;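 active means signal rise of 40% or more at 20 µM, treated as a fluorescence artifact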
* hit, by the source's call. A selection: hits, their analogues and other compounds. The true share with any hit is near 3%.

`COc1ccc(N2CCN(C(=O)C(=O)c3cc(OC)c4ccccc4c3)CC2)cc1` gave SENP8 block-1 6.
For O=C(O)CCCNc1cc(N2CCN(C(=O)c3ccco3)CC2)c2noc3c2c1C(=O)c1ccccc1-3 the results were SENP7 inh 15, UBC13 polyUb -137, SENP8 block-1 77*, SENP8 block-2 24, Apaf1 inhib 60*, SENP6 inh 38, Apaf-1 inh conf 28 and Rh110 interf inh 1.
COc1ccc(CC(=O)Nc2ccc(-c3nc4cc(C)ccc4o3)c(O)c2)cc1OC was read as SENP7 inh 5, UBC13 polyUb 1, SENP8 block-1 inactive, SENP8 block-2 4, Apaf1 inhib 42*, SENP6 inh -8, Apaf-1 inh conf 6 and Rh110 interf inh -3.
CC1=NN(C(=O)c2ccncc2)C(=O)C1N=Nc1ccc2ccccc2c1 (centres undefined) was read as SENP8 block-1 34.
Screening O=C(Nc1ccc(N2CCCC2)cc1)C(Cl)c1ccccc1 (centres undefined) returned SENP7 inh -1, UBC13 polyUb -8, SENP8 block-1 38, SENP8 block-2 34, Apaf1 inhib 65*, SENP6 inh 66*, Apaf-1 inh conf 26 and Rh110 interf inh 3.
For COc1ccccc1C(=O)N/N=C/C(C)=C/c1ccccc1 the results were SENP7 inh 1, UBC13 polyUb -8, SENP8 block-1 17, SENP8 block-2 -4, Apaf1 inhib -12 and SENP6 inh 4.
CCNc1ccccc1CP(=O)(c1ccccc1)c1ccccc1O (centres undefined) was read as SENP7 inh 13, UBC13 polyUb -48, SENP8 block-2 23, Apaf1 inhib 87*, SENP6 inh 42, Apaf-1 inh conf 12 and Rh110 interf inh -1.
`CSc1ccc(Cn2c(C)c(C(=O)NCc3ccc4c(c3)OCCO4)sc2=O)cc1` gave SENP8 block-1 10.
`CCN(CC(=O)Nc1ccc(OC)cc1)C(=O)C1CCN(C(=O)c2ccc(Cl)cc2)CC1` gave SENP7 inh 0, UBC13 polyUb 40, SENP8 block-1 2, SENP8 block-2 -2, Apaf1 inhib 58*, SENP6 inh -12, Apaf-1 inh conf 38 and Rh110 interf inh 2.
Screening COc1ccc(SC[C@H](C)CN2CC[C@H](NC(=O)OCc3ccccc3)CCC2=O)cc1 returned SENP7 inh -12, UBC13 polyUb 6, SENP8 block-1 -2, SENP8 block-2 -21, Apaf1 inhib 70*, SENP6 inh 2, Apaf-1 inh conf 20 and Rh110 interf inh -1.
`CCc1nc2c(OCc3ccc(Cl)cc3Cl)cccn2c1N(C)C(=O)c1ccccc1F` gave SENP8 block-1 3.
COc1ccc(OC)c2c1C(=O)c1ccccc1C2=O was read as SENP7 inh 11, UBC13 polyUb -38, SENP8 block-2 7, Apaf1 inhib 63*, SENP6 inh 14, Apaf-1 inh conf -1 and Rh110 interf inh -7.
For CC1(c2ccc(OC(F)F)cc2)NC(=O)N(CC(=O)Nc2ccc(N3CCCCC3)cc2)C1=O (centres undefined) the results were SENP7 inh 13, UBC13 polyUb 5, SENP8 block-1 8, SENP8 block-2 -6, Apaf1 inhib 53*, SENP6 inh -17, Apaf-1 inh conf 19 and Rh110 interf inh 4.
For CC1(C)CC(=O)C(C=Nc2ccc3c(c2)OCO3)=C(O)C1 the results were SENP7 inh -6, UBC13 polyUb -4, SENP8 block-1 -54, SENP8 block-2 -12, Apaf1 inhib -8 and SENP6 inh -37.
`CCCCOc1ccc(S(=O)(=O)NC(=O)C2(C)CCN2C(=O)c2cccc(F)c2)cc1` (centres undefined) gave SENP8 block-1 8.
COC(=O)C[C@@H]1C=C[C@H](NC(=O)c2cnccn2)[C@@H](CO)O1 was read as SENP8 block-1 13.
`CCc1nc2ccc(C(=O)Nc3cccc(C(C)=O)c3)cc2nc1CC` gave SENP7 inh 3, UBC13 polyUb -4, SENP8 block-1 8, SENP8 block-2 5, Apaf1 inhib -10 and SENP6 inh 33.
Screening COc1ccc(OCc2cc(C(=O)N3CCC(OC)CC3)no2)c2ccccc12 returned SENP7 inh 10, UBC13 polyUb 0, SENP8 block-1 -6, SENP8 block-2 21, Apaf1 inhib 49*, SENP6 inh 30, Apaf-1 inh conf 25 and Rh110 interf inh 6.
`CCOC1=C2CN(S(=O)(=O)c3ccc(C)cc3)[C@@H](c3ccccc3)C[C@H]2[C@H]2C(=O)N(c3ccccc3)C(=O)[C@H]2C1` gave SENP8 block-1 8.
Screening COc1ccc(-n2c(N)c(C(=O)NCc3ccco3)c3nc4ccccc4nc32)cc1 returned SENP7 inh 4, UBC13 polyUb -26, SENP8 block-1 -279, SENP8 block-2 7, Apaf1 inhib 16 and SENP6 inh 4.
Cc1cccc(C)c1NC(=O)CN1CCN(CCCC(c2ccc(F)cc2)c2ccc(F)cc2)CC1 was read as SENP7 inh -6, UBC13 polyUb 35, SENP8 block-1 6, SENP8 block-2 -6, Apaf1 inhib 51*, SENP6 inh -8, Apaf-1 inh conf 19 and Rh110 interf inh 11.
`COc1ccc(C2CC(=O)N3CN(c4ccc(C)c(Cl)c4)CSC3=C2C#N)cc1` (centres undefined) gave SENP7 inh 18, UBC13 polyUb -17, SENP8 block-1 -57, SENP8 block-2 11, Apaf1 inhib 47*, SENP6 inh 4, Apaf-1 inh conf 8 and Rh110 interf inh 0.
COc1cccc2c1c(NC(=O)c1cc(C)on1)nn2C was read as SENP7 inh -2, UBC13 polyUb 0, SENP8 block-1 11, SENP8 block-2 -3, Apaf1 inhib -16 and SENP6 inh -15.
For O=C(Nc1ccc2c(c1)OCO2)c1ccncc1 the results were SENP7 inh -15, UBC13 polyUb -12, SENP8 block-1 14, SENP8 block-2 -17, Apaf1 inhib 10 and SENP6 inh -3.
For S=c1nc(-c2ccc(Br)cc2)oc2c1CCCC2 the results were SENP7 inh 17, UBC13 polyUb -8, SENP8 block-1 18, SENP8 block-2 -22, Apaf1 inhib 11 and SENP6 inh 10.
`CCCCCCSc1cc(-c2nc3ccc(C)cn3c2NCCCC)ccc1OC` gave SENP7 inh 3, UBC13 polyUb 33, SENP8 block-1 -449, SENP8 block-2 3, Apaf1 inhib 46*, SENP6 inh 0, Apaf-1 inh conf 21 and Rh110 interf inh 19.
COCCCn1c(=O)c2sccc2n(Cc2ccccc2C)c1=O was read as SENP7 inh -3, UBC13 polyUb -6, SENP8 block-1 4, SENP8 block-2 4, Apaf1 inhib 60*, SENP6 inh -11, Apaf-1 inh conf 8 and Rh110 interf inh 4.
Screening Cc1cccc(C)c1NC(=O)C1C(c2ccc3c(c2)OCO3)=Nc2ccccc2N1C(=O)c1ccccn1 (centres undefined) returned SENP8 block-1 -16.
